The values below come from ChEMBL document CHEMBL4765307, “Design, synthesis and biological activity of novel 2,3,4,5-tetra-substituted thiophene derivatives as PI3Kα inhibitors with potent antitumor activity” (Eur J Med Chem, 2020).

Data set [1] deals with Phosphatidylinositol 4,5-bisphosphate 3-kinase catalytic subunit alpha isoform (Homo sapiens) (UniProt P42336). The experiment in a line: Inhibition of PI3Kalpha in human T47D cells assessed as inhibition of insulin-stimulated Akt phosphorylation at Ser473 residue at 0.3 uM preincubated for 2 hrs followed by incubation with insulin for 2 hrs by western blot analysis relative to control. The following applies: time 4.0 hrs. The format is cell-based. An outline of the steps:
(§1)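 T47D cells given compound at 37 °C for 2 h, then stimulated with 1 µg/mL insulin for 2 h; lysed in RIPA with protease/phosphatase inhibitors and 1 mM PMSF; BCA-normalised SDS-PAGE, PVDF blot probed overnight at 4 °C for total Akt and pAkt Ser473, infrared secondary detection.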
Background: Immunoblotting shows a protein as a band on a membrane.

Data set [2] in a line: Clearance in rat liver microsomes at 1 uM measured after 60 mins by LC-MS/MS analysis. The format is ADME, Microsome. The settings on record: read-out: CLH. Put shortly: (§2)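 Compound 1 µM with human or rat microsomes 0.5 mg/mL, preincubated 10 min at 37 °C in 100 mM potassium phosphate pH 7.4, 10 mM MgCl2; started with NADPH, sampled 0–60 min, quenched with cold acetonitrile, LC–MS/MS. A parallel no-NADPH control was run.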
A general note: Liver microsomes are vesicles of endoplasmic reticulum, rich in cytochrome P450 enzymes.

Data set [3] concerns T47D. The experiment in a line: Antiproliferative activity against human T47D cells harboring PIK3CA mutation assessed as reduction in cell viability after 3 days by CellTiter-Glo luminescence assay. In kind it is functional, cell-based. The following applies: 72 h. Put shortly: (§3)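 ATCC lines, 10% FBS: T47D, H1975, H460 in RPMI1640; U87MG in DMEM; A549 in F12K. Seeded 3×10^3 per well the day before, exposed to 3-fold serial dilutions or DMSO for 3 days at 37 °C, 5% CO2; CellTiter-Glo luminescence.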

A short description of data set [4]: Half life in human liver microsomes at 1 uM by LC-MS/MS analysis. In kind it is ADME, Microsome. An outline of the steps:
as §2

Data set [5] is described as follows: Clearance in human liver microsomes at 1 uM measured after 60 mins by LC-MS/MS analysis. In kind it is ADME, Microsome. The settings on record: read-out: CLH. An outline of the steps: as §2
Data set [6] deals with Phosphatidylinositol 4,5-bisphosphate 3-kinase catalytic subunit gamma isoform (Homo sapiens, UniProt P48736). Put plainly: Inhibition of GST-tagged human recombinant PI3Kgamma catalytic domain (468 to 1203 residues) expressed in insect cells using PIP2 peptide as substrate incubated for 1 hr in presence ATP by ADP-Glo Kinase Assay. Put shortly:
(§4)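 ADP-Glo reagent 1 for 40 min, then reagent 2 with 60 min equilibration before reading. IC50 taken from inhibition curves; average of at least two runs.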
In general terms: In ADP-Glo the light output rises with the ADP produced.

Data set [7] is described as follows: Clearance in Sprague-Dawley rat at 5 mg/kg, iv measured after 24 hrs by LC-MS/MS analysis. The format is ADME, organism-based. The following applies: in vivo. Put shortly: (§5)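 Male SD rats (n=6), single 5 mg/kg intravenous dose; heparinised blood at 0.083–24 h, centrifuged at 4 °C; plasma quantified by LC–MS/MS; noncompartmental parameters.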
The target in data set [8] is PI3K p110 beta/p85 alpha (Homo sapiens, UniProt P42338). The experiment in a line: Inhibition of N-terminal His6-tagged human recombinant full length PI3Kbeta co-expressed with human recombinant full length P85alpha in baculovirus infected Sf21 cells using PIP2 peptide as substrate incubated for 1 hr in presence ATP by ADP-Glo Kinase Assay. An outline of the steps:
as §4

The subject of data set [9] is A549. Put plainly: Antiproliferative activity against human A549 cells assessed as reduction in cell viability after 3 days by CellTiter-Glo luminescence assay. In kind it is functional, cell-based. The following applies: A549, 72 h. An outline of the steps: as §3
Data set [10] in a line: AUC (0 to infinity) in Sprague-Dawley rat at 5 mg/kg, iv measured after 24 hrs by LC-MS/MS analysis. The format is ADME, organism-based. The arrangement: route intravenous, dose 5 mg/kg, time 24 hrs. The following applies: in vivo. Put shortly: as §5
Data set [11] has as its target T1, CYP1A2 (Homo sapiens, UniProt P05177).
T1 sequence (P05177 whole entry): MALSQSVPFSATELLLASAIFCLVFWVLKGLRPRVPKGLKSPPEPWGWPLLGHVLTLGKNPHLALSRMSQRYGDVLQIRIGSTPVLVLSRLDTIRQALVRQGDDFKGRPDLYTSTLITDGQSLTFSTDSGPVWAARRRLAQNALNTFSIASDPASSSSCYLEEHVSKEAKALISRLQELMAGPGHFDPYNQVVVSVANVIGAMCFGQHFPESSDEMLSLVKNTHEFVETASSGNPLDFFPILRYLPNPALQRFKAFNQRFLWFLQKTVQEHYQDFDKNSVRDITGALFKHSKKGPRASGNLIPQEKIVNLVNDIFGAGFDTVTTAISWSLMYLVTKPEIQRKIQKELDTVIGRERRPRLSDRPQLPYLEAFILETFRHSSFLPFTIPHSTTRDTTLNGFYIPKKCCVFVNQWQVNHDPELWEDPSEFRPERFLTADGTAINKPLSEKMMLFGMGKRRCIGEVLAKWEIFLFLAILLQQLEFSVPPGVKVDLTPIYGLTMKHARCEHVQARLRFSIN
The experiment in a line: Inhibition of CYP1A2 in human liver microsomes using phenacetin as substrate at 10 uM preincubated for 10 mins followed by incubation with NADPH for 10 mins by LC- MS/MS analysis. In kind it is ADME. The settings on record: probe phenacetin, time 20 min. Put shortly:
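Human liver microsomes 0.25 mg/mL with probe substrate (CYP1A2 10 µM phenacetin; CYP2D6 5 µM dextromethorphan; CYP3A4 2 µM midazolam), test compound 10 µM; 10 min preincubation at 37 °C, NADPH added (final 10 mM), 10 min at 37 °C; stopped with cold acetonitrile containing internal standards; LC-MS/MS.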

A short description of data set [12]: Half life in rat liver microsomes at 1 uM by LC-MS/MS analysis. The format is ADME, Microsome. An outline of the steps: as §2
The target in data set [13] is PI3-kinase p110-alpha/p85-alpha (Homo sapiens, UniProt P42336). Put plainly: Inhibition of His-tagged human full length PI3Kalpha coexpressed with p85 alpha in baculovirus expression system using PIP2 peptide as substrate incubated for 1 hr in presence ATP by Kinase-Glo assay.
PI3-kinase p110-alpha/p85-alpha, sequence (P27986 whole entry, canonical isoform): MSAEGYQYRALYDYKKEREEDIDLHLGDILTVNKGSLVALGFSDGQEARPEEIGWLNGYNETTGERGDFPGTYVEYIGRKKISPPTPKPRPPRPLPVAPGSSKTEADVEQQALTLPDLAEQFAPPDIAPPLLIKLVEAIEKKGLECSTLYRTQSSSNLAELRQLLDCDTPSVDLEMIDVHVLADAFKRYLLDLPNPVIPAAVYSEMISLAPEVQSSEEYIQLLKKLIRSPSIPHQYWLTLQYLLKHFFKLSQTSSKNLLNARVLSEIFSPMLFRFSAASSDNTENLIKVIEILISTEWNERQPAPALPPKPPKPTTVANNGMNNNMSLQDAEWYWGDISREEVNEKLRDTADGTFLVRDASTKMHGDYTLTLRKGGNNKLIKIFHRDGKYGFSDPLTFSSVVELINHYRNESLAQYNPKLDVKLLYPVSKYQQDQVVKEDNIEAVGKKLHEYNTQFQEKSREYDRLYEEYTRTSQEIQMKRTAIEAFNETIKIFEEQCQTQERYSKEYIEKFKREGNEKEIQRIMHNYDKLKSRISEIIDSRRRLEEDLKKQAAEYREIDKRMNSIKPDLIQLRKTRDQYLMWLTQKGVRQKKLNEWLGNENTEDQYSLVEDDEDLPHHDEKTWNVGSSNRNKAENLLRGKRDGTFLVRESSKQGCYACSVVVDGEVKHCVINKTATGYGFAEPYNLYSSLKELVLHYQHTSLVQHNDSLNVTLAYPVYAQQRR
PI3-kinase p110-alpha/p85-alpha, sequence (P42336 whole entry, canonical isoform): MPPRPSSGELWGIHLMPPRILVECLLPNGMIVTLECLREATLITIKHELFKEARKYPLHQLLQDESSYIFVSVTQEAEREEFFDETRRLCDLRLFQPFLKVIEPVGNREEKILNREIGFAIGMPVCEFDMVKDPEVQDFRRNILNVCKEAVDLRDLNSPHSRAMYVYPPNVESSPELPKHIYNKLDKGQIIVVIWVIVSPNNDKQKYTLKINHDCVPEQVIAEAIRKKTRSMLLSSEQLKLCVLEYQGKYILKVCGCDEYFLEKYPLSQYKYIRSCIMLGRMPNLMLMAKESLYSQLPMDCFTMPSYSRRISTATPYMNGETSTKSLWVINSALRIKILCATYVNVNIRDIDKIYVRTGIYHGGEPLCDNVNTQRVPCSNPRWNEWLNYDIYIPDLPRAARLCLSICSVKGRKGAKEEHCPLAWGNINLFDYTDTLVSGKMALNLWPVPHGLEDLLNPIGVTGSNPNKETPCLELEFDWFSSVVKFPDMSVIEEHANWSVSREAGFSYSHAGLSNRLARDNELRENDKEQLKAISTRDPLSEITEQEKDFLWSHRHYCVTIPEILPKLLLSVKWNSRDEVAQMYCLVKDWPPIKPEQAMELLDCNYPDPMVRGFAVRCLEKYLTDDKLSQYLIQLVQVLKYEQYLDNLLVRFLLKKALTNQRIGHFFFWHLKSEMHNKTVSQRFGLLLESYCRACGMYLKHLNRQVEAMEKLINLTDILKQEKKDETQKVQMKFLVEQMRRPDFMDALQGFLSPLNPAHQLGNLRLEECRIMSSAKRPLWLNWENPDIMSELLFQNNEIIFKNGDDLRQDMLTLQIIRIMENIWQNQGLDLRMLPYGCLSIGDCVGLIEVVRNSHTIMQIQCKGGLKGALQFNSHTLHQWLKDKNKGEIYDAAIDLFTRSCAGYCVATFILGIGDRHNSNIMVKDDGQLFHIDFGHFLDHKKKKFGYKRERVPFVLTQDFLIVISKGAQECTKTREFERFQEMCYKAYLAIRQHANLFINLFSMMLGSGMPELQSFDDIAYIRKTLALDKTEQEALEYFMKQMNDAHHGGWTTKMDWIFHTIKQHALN
Data set [14] addresses Phosphatidylinositol 4,5-bisphosphate 3-kinase catalytic subunit alpha isoform (Homo sapiens) (UniProt P42336). Put plainly: Inhibition of PI3Kalpha in human T47D cells assessed as inhibition of insulin-stimulated Akt phosphorylation at Ser473 residue preincubated for 2 hrs followed by incubation with insulin for 2 hrs by western blot analysis relative to control. In kind it is cell-based. The settings on record: dose 0.1-3 µM, time 4.0 hrs. An outline of the steps: as §1

Data set [15] deals with PI3-kinase p110-delta/p85-alpha (Homo sapiens, UniProt O00329). Put plainly: Inhibition of N-terminal His6-tagged human recombinant full length PI3Kdelta co-expressed with human recombinant full length P85alpha in baculovirus infected Sf21 cells using PIP2 peptide as substrate incubated for 2 hrs in presence ATP by ADP-Glo Kinase Assay. Put shortly:
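ADP-Glo reagent 1 for 40 min, then reagent 2 with 60 min equilibration. IC50 from inhibition curves; average of at least two runs.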

In data set [16] the test system is U-87 MG. The experiment in a line: Antiproliferative activity against human U87MG cells harboring PTEN deletion assessed as reduction in cell viability after 3 days by CellTiter-Glo luminescence assay. The settings on record: 72 h. In kind it is functional, cell-based, U-87MG ATCC. An outline of the steps: as §3
Data set [17] has as its system NCI-H460. The experiment in a line: Antiproliferative activity against human NCI-H460 cells harboring PIK3CA mutation assessed as reduction in cell viability after 3 days by CellTiter-Glo luminescence assay. In kind it is functional, cell-based. The following applies: NCI-H460, 72 h. Put shortly: as §3

The term inhibition denotes the relative decrease from the control value, in per cent. In general, IC50 refers to the concentration that inhibits the measured activity by half. By half-life is commonly meant the time in which the quantity being followed falls by half. High values mean slow decline, low ones rapid decline. A word on the Ki: it is the equilibrium dissociation constant of an inhibitor or competing ligand from its target. Usually clearance stands for a measure of how efficiently the substance is removed, as volume per time. One may read the AUC(0-inf) as total exposure, with the tail of the curve extrapolated. Read a high AUC(0-inf) as more exposure.

Phosphatidylinositol 4,5-bisphosphate 3-kinase catalytic subunit alpha isoform (Homo sapiens), sequence (P42336 whole entry, canonical isoform): as above
PI3-kinase p110-delta/p85-alpha, sequence (P27986 whole entry): as the sequence (P27986 whole entry, canonical isoform) above
PI3-kinase p110-delta/p85-alpha, sequence (O00329 whole entry): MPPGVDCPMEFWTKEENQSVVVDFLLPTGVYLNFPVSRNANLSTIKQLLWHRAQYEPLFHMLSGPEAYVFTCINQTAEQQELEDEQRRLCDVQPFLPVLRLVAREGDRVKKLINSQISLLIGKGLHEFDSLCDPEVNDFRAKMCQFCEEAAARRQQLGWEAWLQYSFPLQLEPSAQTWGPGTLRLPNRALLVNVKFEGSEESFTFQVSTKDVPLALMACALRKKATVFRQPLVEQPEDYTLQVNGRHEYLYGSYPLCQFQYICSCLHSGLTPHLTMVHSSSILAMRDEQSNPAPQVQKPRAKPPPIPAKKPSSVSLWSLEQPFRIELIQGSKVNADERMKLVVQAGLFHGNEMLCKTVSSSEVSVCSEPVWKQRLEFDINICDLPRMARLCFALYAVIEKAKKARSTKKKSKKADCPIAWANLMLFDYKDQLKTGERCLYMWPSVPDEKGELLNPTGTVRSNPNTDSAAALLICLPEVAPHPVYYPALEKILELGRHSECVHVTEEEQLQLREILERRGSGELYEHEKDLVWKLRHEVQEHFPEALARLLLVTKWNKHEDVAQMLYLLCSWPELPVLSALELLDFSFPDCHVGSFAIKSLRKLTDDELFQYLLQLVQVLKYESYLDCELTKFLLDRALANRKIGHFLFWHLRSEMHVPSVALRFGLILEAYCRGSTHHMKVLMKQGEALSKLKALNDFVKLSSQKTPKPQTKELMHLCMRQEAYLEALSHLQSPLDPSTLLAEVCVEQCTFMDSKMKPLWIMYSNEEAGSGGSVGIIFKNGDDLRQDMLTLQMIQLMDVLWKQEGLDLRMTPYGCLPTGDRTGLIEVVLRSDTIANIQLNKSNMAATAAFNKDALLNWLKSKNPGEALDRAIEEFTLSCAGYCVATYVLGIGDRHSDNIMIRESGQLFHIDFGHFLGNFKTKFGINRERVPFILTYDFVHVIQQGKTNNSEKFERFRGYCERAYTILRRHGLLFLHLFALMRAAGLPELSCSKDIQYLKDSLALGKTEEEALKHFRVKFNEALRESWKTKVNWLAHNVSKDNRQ
PI3K p110 beta/p85 alpha, sequence (P27986 whole entry): as the sequence (P27986 whole entry, canonical isoform) above
PI3K p110 beta/p85 alpha, sequence (P42338 whole entry): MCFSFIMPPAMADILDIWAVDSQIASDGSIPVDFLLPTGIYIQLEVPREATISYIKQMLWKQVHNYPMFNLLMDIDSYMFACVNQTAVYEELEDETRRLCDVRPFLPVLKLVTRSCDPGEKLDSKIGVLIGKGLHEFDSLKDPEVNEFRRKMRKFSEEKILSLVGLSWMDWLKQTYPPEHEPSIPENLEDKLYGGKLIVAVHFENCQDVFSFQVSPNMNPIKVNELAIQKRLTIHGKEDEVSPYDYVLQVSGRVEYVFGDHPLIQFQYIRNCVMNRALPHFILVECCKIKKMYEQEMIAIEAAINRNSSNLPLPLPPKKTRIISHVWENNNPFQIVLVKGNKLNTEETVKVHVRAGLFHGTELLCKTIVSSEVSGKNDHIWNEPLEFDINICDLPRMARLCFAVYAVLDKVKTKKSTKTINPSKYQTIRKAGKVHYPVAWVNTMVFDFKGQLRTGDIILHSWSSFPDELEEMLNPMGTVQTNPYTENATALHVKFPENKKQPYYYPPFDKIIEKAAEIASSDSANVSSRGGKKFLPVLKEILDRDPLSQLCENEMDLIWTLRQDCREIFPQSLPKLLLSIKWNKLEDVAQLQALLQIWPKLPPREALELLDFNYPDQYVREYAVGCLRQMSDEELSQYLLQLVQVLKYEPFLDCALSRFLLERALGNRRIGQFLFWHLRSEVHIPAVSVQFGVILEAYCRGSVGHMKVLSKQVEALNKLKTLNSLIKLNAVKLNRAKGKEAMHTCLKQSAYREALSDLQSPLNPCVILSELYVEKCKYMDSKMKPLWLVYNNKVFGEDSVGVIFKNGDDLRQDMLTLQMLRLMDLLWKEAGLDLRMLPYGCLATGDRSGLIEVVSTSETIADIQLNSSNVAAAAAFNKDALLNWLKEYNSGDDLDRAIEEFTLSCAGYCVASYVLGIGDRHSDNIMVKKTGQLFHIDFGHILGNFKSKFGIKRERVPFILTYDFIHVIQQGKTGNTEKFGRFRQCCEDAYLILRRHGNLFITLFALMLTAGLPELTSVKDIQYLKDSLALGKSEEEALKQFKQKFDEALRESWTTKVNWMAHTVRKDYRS

With `N#Cc1c(N2CCOCC2)sc(-c2nc[nH]n2)c1-c1ccc(NC(=O)Nc2ccccc2Cl)cc1`, the values for the inhibition in data set [1] and in data set [14] were 59% and “Dose-dependent effect”, respectively. Further, the microsomal CLint at 1 µM in data set [2] was 32.8 µL/min/mg; in [5], 24.8 µL/min/mg. In addition, the half-inhibitory concentration (IC50) in [3] stood at 310 nM; in data set [6], 258 nM; in data set [8], 108 nM; in [9] it was 3840 nM; in data set [13] it was 9.2 nM; in data set [15], 275 nM. Moreover, the results for the IC50 in [16] and in data set [17] were 2860 nM and 200 nM, respectively. Further, the half-life at 1 µM stood at 58.3 min in [4] and 44.7 min in [12]. Also, the Ki in [6] was found to be 193 nM; in data set [8], 89 nM; in data set [13] it was 5.1 nM; in data set [15] it was 245 nM. In data set [7], this compound showed a clearance of 52.4 mL/min/kg. The AUC(0-inf) in data set [10] was found to be 1620 ng·h/mL. The compound further displayed an inhibition at 10 min, 10 µM in [11] of 27.8%.
